# Measurements reported in ChEMBL document CHEMBL1147401, “Bruceanols D, E, and F three new cytotoxic quassinoids from Brucea antidysenterica” (1993).
# Columns and labels:
# Format in all cases: functional
# Conditions in all cases: read-out: ED50 (the source's name)
# [1] = test system: KB; assay: Cytotoxicity against human KB cells
# In short: (§1)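 In vitro cytotoxicity assay run by published protocols. Cell panel: human malignant melanoma ([…]), lung carcinoma (A-549), ileocecal adenocarcinoma (HCT-8), nasopharyngeal epidermoid carcinoma (KB), medulloblastoma (TE-671), and murine lymphocytic leukemia (P-388).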
# [2] = test system: A549; assay: Cytotoxicity against human A549 cells; in short: as §1
# [3] = test system: HCT-8; assay: Cytotoxicity against human HCT8 cells; in short: as §1
# [4] = test system: P388; assay: Cytotoxicity against mouse P388 cells; in short: as §1
# [5] = test system: TE-671; assay: Cytotoxicity against human TE671 cells; in short: as §1
# [6] = test system: RPMI-7951; assay: Cytotoxicity against human RPMI7951 cells; in short: as §1
Structure (SMILES),EC50 [1] [mg/L],EC50 [2] [mg/L],EC50 [3] [mg/L],EC50 [4] [mg/L],EC50 [5] [mg/L],EC50 [6] [mg/L]
COC(=O)[C@]12OC[C@]34[C@H]([C@@H](O)[C@@H]1O)[C@@]1(C)[C@H](O)C(=O)C=C(C)[C@@H]1C[C@H]3OC(=O)[C@H](OC(=O)/C=C(\C)C(C)C)[C@@H]24 [BRUCEANOL D],0.08,0.55,0.09,0.09,0.08,0.09
COC(=O)[C@]12OC[C@]34[C@H]([C@@H](O)[C@@H]1O)[C@@]1(C)[C@H](O)C(=O)C[C@@H](C)[C@@H]1C[C@H]3OC(=O)[C@H](OC(=O)/C=C(\C)C(C)C)[C@@H]24 [BRUCEANOL E],0.55,3.75,0.37,0.57,0.12,0.11
COC(=O)[C@]12OC[C@]34[C@H]([C@@H](O)[C@@H]1O)[C@@]1(C)C(=O)C(O)=C[C@@H](C)[C@@H]1C[C@H]3OC(=O)[C@H](OC(=O)/C=C(\C)C(C)C)[C@@H]24 [BRUCEANOL F],0.43,0.55,0.13,0.36,0.09,0.09
